4 compounds from ChEMBL document CHEMBL4725432, “Dethioacylation by Sirtuins 1-3: Considerations for Drug Design Using Mechanism-Based Sirtuin Inhibition” (ACS Med Chem Lett, 2020) can be followed below.

In series [1] the target is T1, NAD-dependent protein deacetylase sirtuin-1 (Homo sapiens) (UniProt Q96EB6).
T1 sequence (whole entry): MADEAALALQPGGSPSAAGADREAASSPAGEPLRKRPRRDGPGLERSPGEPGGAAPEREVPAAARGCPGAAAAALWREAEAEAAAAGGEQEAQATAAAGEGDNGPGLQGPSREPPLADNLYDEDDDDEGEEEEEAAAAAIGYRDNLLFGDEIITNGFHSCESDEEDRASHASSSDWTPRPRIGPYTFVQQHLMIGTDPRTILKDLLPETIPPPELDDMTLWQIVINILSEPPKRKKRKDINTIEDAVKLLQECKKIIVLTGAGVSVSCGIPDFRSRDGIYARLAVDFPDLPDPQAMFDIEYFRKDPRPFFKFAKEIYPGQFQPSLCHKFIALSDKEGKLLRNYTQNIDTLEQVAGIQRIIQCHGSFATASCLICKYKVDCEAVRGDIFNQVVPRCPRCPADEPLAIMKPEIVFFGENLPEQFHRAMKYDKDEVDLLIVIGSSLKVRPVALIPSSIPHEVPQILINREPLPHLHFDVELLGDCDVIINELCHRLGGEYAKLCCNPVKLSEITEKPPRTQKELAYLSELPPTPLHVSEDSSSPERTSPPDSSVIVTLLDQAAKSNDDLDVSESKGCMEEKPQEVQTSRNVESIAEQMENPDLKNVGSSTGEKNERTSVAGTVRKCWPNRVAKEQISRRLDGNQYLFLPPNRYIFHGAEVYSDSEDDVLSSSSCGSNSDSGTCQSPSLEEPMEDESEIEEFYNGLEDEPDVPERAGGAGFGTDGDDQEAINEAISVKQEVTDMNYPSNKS
The series is described as follows: Inhibition of human recombinant N-terminal GST-tagged SIRT1 (193 to 741 residues) deacetylation activity in presence of substrate and NAD+ at 15 uM after 15 mins by reversed-phase UPLC-MS analysis relative to control. Details: scale not given: the % may be the effect or the level left.

In series [2] the target is T2, NAD-dependent protein deacetylase sirtuin-3, mitochondrial (Homo sapiens) (UniProt Q9NTG7).
T2 sequence (whole entry): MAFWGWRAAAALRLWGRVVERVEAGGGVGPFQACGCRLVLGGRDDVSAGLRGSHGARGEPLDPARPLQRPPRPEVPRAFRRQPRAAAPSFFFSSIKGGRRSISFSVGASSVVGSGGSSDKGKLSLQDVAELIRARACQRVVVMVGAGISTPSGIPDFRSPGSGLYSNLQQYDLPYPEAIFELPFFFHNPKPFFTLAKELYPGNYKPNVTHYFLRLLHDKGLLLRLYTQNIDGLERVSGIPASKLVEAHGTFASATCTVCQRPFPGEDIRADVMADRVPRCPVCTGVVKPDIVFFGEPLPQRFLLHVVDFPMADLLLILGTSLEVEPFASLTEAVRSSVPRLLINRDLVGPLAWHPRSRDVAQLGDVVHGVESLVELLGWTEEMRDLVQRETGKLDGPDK
The series is described as follows: Inhibition of human recombinant N-terminal GST-tagged SIRT3 (102 to 399 residues) deacetylation activity in presence of substrate and NAD+ at 15 uM after 60 mins measured by reversed-phase UPLC-MS analysis relative to control.

The target in series [3] is T3, NAD-dependent protein deacetylase sirtuin-2 (Homo sapiens) (UniProt Q8IXJ6).
T3 sequence (whole entry): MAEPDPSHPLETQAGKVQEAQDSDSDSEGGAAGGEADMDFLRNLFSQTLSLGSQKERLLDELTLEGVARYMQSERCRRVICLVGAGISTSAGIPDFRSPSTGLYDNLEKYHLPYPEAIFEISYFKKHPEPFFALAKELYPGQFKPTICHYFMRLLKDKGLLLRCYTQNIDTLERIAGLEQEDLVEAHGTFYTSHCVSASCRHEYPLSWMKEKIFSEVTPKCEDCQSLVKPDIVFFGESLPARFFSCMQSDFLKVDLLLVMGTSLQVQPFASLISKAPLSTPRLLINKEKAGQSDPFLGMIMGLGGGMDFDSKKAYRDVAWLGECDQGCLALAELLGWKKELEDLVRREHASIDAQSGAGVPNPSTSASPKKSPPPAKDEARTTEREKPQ
In words: Inhibition of human recombinant C-terminal His-tagged SIRT2 (50 to 356 residues) deacetylation activity in presence of substrate and NAD+ incubated for 60 mins measured after 90 mins by fluorescence assay. The method in brief:
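Recombinant SIRT2 (100 nM or 250 nM) incubated with fluorogenic thioacyl or oxo lysine-AMC substrates plus NAD+. Deacylation read by fluorescence. Two independent experiments in duplicate, standard deviation.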

Series [4] concerns the target T3, NAD-dependent protein deacetylase sirtuin-2 (Homo sapiens). The series is described as follows: Inhibition of human recombinant C-terminal His-tagged SIRT2 (50 to 356 residues) deacetylation activity in presence of substrate and NAD+ at 15 uM incubated 15 to 60 mins by reversed-phase UPLC-MS analysis. To be noted: time min 15-60.
Series [5] deals with T1, NAD-dependent protein deacetylase sirtuin-1 (Homo sapiens). In words: Inhibition of human N-terminal GST-tagged SIRT1 (193 to 741 residues) expressed in Escherichia coli preincubated with NAD+ for 30 mins using Ac-Gln-Pro-Lys-Lys(Ac)-AMC (oxo-10) as substrate at 1 to 100 uM measured after 90 mins by fluorescence assay. Conditions: dose microM 1-100, time 120.0 min. The method in brief: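 Recombinant SIRT1 (100 nM) preincubated 30 min with compound, either with or without NAD+ (500 μM), before the fluorogenic deacetylation read-out. Single-dose %-inhibition. Two independent experiments in duplicate, standard deviation.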

Series [6] deals with T4, NAD-dependent protein deacetylase sirtuin-1 (Homo sapiens, UniProt Q96EB6).
T4 sequence (Q96EB6 whole entry): T1 sequence (whole entry)
In words: Inhibition of human recombinant SIRT1 expressed in Escherichia coli in presence of acyl peptide acetyl-H3K9 as substrate incubated for 5 mins by HPLC analysis.

In series [7] the target is T3, NAD-dependent protein deacetylase sirtuin-2 (Homo sapiens). In words: Inhibition of human recombinant SIRT2 expressed in Escherichia coli in presence of acyl peptide acetyl-H3K9 as substrate at 100 uM incubated for 5 mins by HPLC analysis relative to control.
The target of series [8] is T2, NAD-dependent protein deacetylase sirtuin-3, mitochondrial (Homo sapiens). The series is described as follows: Inhibition of human recombinant SIRT3 expressed in Escherichia coli BL21 in presence of acyl peptide acetyl-H3K9 as substrate at 100 uM incubated for […] mins by HPLC analysis relative to control. To be noted: time 5.0 min.
Series [9] deals with T1, NAD-dependent protein deacetylase sirtuin-1 (Homo sapiens). The series is described as follows: Inhibition of human recombinant N-terminal GST-tagged SIRT1 (193 to 741 residues) deacetylation activity in presence of substrate and NAD+ at 15 uM after 60 mins by reversed-phase UPLC-MS analysis relative to control.
Series [10] has as its target T4, NAD-dependent protein deacetylase sirtuin-1. The series is described as follows: Inhibition of human recombinant N-terminal GST-tagged SIRT1 (193 to 741 residues) expressed in Escherichia coli using Ac-Gln-Pro-Lys-Lys(Ac)-AMC (oxo-10) as substrate by fluorescence assay.
For series [11], the target named is T5, NAD-dependent protein deacetylase sirtuin-2 (Homo sapiens, UniProt Q8IXJ6).
T5 sequence (Q8IXJ6 whole entry): T3 sequence (whole entry)
The series is described as follows: Inhibition of human C-terminal His-tagged SIRT2 (50 to 356 residues) expressed in Escherichia coli using Ac-Gln-Pro-Lys-Lys(pro)-AMC (oxo-11) as substrate by fluorescence assay.

The nature of series [12]: Metabolic stability of compound in human serum assessed as half life incubated for >10 mins measured after 90 mins by HPLC analysis. The class given is ADME, cell-free.
The target of series [13] is T2, NAD-dependent protein deacetylase sirtuin-3, mitochondrial (Homo sapiens). In words: Inhibition of human N-terminal GST-tagged SIRT3 (102 to 399 residues) expressed in Escherichia coli using Ac-Gln-Pro-Lys-Lys(but)-AMC (oxo-12) as substrate at 100 uM by fluorescence assay relative to control.
In series [14] the target is T1, NAD-dependent protein deacetylase sirtuin-1 (Homo sapiens). In words: Inhibition of human recombinant N-terminal GST-tagged SIRT1 (193 to 741 residues) deacetylation activity in presence of substrate and NAD+ at 15 uM after 15 to 60 mins by reversed-phase UPLC-MS analysis. Conditions: time min 15-60.
Series [15] has the same target. In words: Inhibition of human N-terminal GST-tagged SIRT1 (193 to 741 residues) expressed in Escherichia coli preincubated without NAD+ for 30 mins using Ac-Gln-Pro-Lys-Lys(Ac)-AMC (oxo-10) as substrate at 1 to 100 uM measured after 90 mins by fluorescence assay. To be noted: dose microM 1-100, time 30.0 min.
For series [16] the target is unchanged. The series is described as follows: Inhibition of SIRT1 in HEK293 cells assessed as increase in p53 acetylation co-treated with TSA at 25 uM for 6 hrs by western blot analysis. The class given is cell-based. The method in brief: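 HEK293 cells exposed 6 h to compound at 25 μM together with TSA (1 μM). Whole-cell lysates immunoblotted for Ac-p53 (K382) and total p53. Ratio Ac-p53/p53 normalized to DMSO control. Two independent experiments in duplicate, SEM.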

For series [17] the target is unchanged. In words: Inhibition of human recombinant N-terminal GST-tagged SIRT1 (193 to 741 residues) deacetylation activity in presence of substrate and NAD+ at 15 uM after 30 mins by reversed-phase UPLC-MS analysis relative to control.

The inhibition is the share of the control response that was lost under treatment. A word on the IC50: it is the concentration that inhibits the measured activity by half. For orientation: half-life means the time needed for the level to fall by half in the phase considered.

The source made the active and inactive calls. Residues, ends and D or L forms follow the SMILES beside them. *: point of attachment. Cbz = O=C(OCc1ccccc1)*; NHiPr = CC(C)N*

With `CC(=O)NCCCC[C@H](NC(=O)OCc1ccccc1)C(=O)N[C@@H](Cc1c[nH]c2ccccc12)C(=O)NC(C)C` (Cbz-Lys(Ac)-Trp-NHiPr), the Activity in series [1] was > 80%. The inhibition in series [2] was found to be 54%. Further, the inhibition result in series [3] and in series [4] was “inactive” throughout.

For the compound `CCCC(=S)NCCCC[C@H](NC(=O)OCc1ccccc1)C(=O)Nc1ccccc1`, the inhibition entry in [5], in [2] and in [9] was “inactive” in each case. In addition, the IC50 in series [6] came to 12000 nM. Moreover, the inhibition in series [7] is 88%; in series [8], 23%.

In the case of `CCC(=S)NCCCC[C@H](NC(=O)OCc1ccccc1)C(=O)N[C@@H](Cc1c[nH]c2ccccc12)C(=O)NC(C)C`, the half-inhibitory concentration (IC50) in series [10] stood at 510 nM; in [11], 2200 nM. Besides, the inhibition result in [5], in series [3] and in [15] was “inactive” throughout. The half-life in [12] was 7 h. The compound also had an inhibition in series [13] of 19%. The inhibition entry in [14] was “Active”.

In the case of `CC(=S)NCCCC[C@H](NC(=O)OCc1ccccc1)C(=O)N[C@@H](Cc1c[nH]c2ccccc12)C(=O)NC(C)C`, the inhibition result in series [5] and in series [16] was “Active” in each case. Besides, the inhibition result in series [3] was “inactive”. In series [12], the half-life is > 7 h. Also, the inhibition in [17] worked out at 3%; in [9] it was 7%.
